Screening results (PubChem BioAssay)
KCNQ1 block – inhibitors of human KCNQ1 channel, primary screen, cell-based, thallium flux, high-throughput | Potassium voltage-gated channel subfamily KQT member 1 (Homo sapiens), P51787 | B-score at 10 µM | CHO-K1 KCNQ1, FluxOR thallium flux fluorescence; active compounds read high | 310,000 tested, 1.3% active;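 active means compounds whose thallium flux B-score, printed positive for inhibition, exceeds three library SD while starting fluorescence stays within three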;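 further: channel opened by potassium depolarization with thallium stimulus after 20 min compound exposure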
Kir21 block – inhibitors of mouse Kir2.1 inward-rectifier potassium channel; 310,000 tested, 0.85% active; Inward rectifier potassium channel 2 (Mus musculus), P35561; AID 1672, 2009; HEK293-Kir2.1, FluxOR thallium flux fluorescence; active compounds read low; B-score at 10 µM;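 active means fluorescence ratio B-score at or below minus 3 SD of library scores, with starting-brightness B-score within 2 SD, cut at about -4.2 in these data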;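 further: channel flux triggered by added potassium and thallium sulfate stimulus; B-score of peak minus minimum fluorescence over baseline after thallium stimulus; more negative B-score means stronger Kir2.1 block with less thallium influx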
Target sequence (P35561 whole entry, looked up): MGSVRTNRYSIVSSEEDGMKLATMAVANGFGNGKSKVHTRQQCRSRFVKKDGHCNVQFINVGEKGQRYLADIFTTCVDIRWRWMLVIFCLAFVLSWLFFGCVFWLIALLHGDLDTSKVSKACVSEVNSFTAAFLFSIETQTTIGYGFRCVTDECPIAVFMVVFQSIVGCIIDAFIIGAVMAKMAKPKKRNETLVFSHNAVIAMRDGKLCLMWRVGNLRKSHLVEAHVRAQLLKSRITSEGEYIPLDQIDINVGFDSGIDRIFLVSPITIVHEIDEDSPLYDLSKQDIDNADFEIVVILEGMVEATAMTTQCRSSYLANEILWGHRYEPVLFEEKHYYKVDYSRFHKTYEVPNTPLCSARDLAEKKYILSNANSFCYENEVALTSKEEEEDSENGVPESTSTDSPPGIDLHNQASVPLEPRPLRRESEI
hERG rescue – hERG rescue from dofetilide block, primary screen, cell-based, CHO-hERG, FluxOR thallium flux, dofetilide IC70; Voltage-gated inwardly rectifying potassium channel KCNH2 (Homo sapiens), Q12809; dofetilide IC70 present; activation (rescue from dofetilide block), less the hit threshold, % at 10 µM; 310,000 tested, 0.51% active; AID 1511, 2009;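 active means activation above the mean of controls blocked by dofetilide plus 5 SD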;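 further: thallium influx through hERG after potassium depolarization seen as dye fluorescence rise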
KCNK3 block – human KCNK3 channel inhibitors, primary screen, CHO cells, FluxOR thallium flux, B-score; Potassium channel subfamily K member 3 (Homo sapiens), O14649; FluxOR fluorescence; active compounds read low; B-score at 10 µM; 340,000 tested, 0.84% active;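 active means B-score under library mean minus 4 SD, starting fluorescence ratio at most library mean plus 5 SD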;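 further: more negative B-score means stronger inhibition of thallium flux through KCNK3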
KCNQ1 act – potentiators or activators of KCNQ1 channel, primary screen, cell-based, thallium flux, high-throughput. CHO-K1 KCNQ1, thallium flux FluxOR fluorescence; active compounds read high. B-score at 10 µM. 310,000 tested, 0.35% active. AID 2648, 2010;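 active means fluorescence ratio B-score, a plate-corrected score, at least three library SD, with initial intensity B-score within 5 SD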
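Doses: Single concentration per compound, DMSO matched to controls | Test system: KCNQ1-transfected CHO-K1 cells | Timing: 90 min dye loading and 20 min compound exposure, both at room temperature | Measured by: Kinetic FluxOR thallium fluorescence, 10-s 1-Hz baseline, 110-s post-stimulus read | Medium: Assay buffer with matched DMSO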
KCNK9 inh – KCNK9 potassium channel inhibitors, primary screen, HEK293 cells, thallium flux | AID 488922, 2010 | B-score at 10 µM | FluxOR thallium flux fluorescence; active compounds read low | Potassium channel subfamily K member 9 (Homo sapiens), Q9NPC2 | 310,000 tested, 1.2% active;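 active means ratio B-score over 3 SD below the library mean, with starting fluorescence within 5 SD of its mean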;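 further: negative B-score means less thallium flux so channel inhibition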
Starred values were filed as active, the others as inactive; i = inactive; · = no result given. A selection: hits, their analogues and other compounds. The true share with any hit is near 3.7%.

SMILES	KCNQ1 block	Kir21 block	hERG rescue	KCNK3 block	KCNQ1 act	KCNK9 inh
CCOc1cc(/C=C2\COc3ccccc3C2=O)cc(Br)c1OCC(=O)N(C)C	i	-5*	-12	i	i	i
Cc1nn(-c2ccccc2)nc1C(=O)NNC(=O)c1cccc2ccccc12	i	0.62	-12	i	15*	i
CC(=O)c1cccc(OCC(=O)Nc2ccccc2N2CCOCC2)c1	·	·	·	i	·	·
O=C(NCCO)C(=O)NCC1OCCCN1S(=O)(=O)c1ccc2c(c1)OCCO2 (centres undefined)	i	0.14	-6	i	i	i
NC(=O)c1ccc(OCC(=O)N2CCNC2=O)cc1	·	·	·	i	·	·
CC[n+]1c(/C=C2/C=C(C)CC(C)(C)C2)sc2ccc(OC)cc21	10*	-6	-29	i	i	i
Cc1nnc(SCc2ccc(F)cc2)n1NC/C=C/c1ccccc1	i	-5.1*	-11	i	i	i
S=C(Nc1ccc(Nc2ccccc2)cc1)NN1CCOCC1	i	0.05	-4	i	i	i
Cc1nc(SC(C)C(=O)c2c(N)n(C)c(=O)n(C)c2=O)c2c(C)c(C)sc2n1 (centres undefined)	i	-1.5	-6	i	14*	i
COc1cccc(OCc2cc(C(=O)NCCc3cccc(C)n3)no2)c1	i	0.22	-6	i	i	i
C=CCNc1nc(Nc2ccc([N+](=O)[O-])cc2)nc(N2CCCC2)n1	8*	0.18	-20	i	i	i
O=C(O)c1cn(-c2ccc(F)cc2)c2cc(N3CCNCC3)c(F)cc2c1=O	·	·	·	i	·	·
COc1ccc(CCC(=O)N2CCCC(Nc3ccc(C)c(C)c3)C2)cc1OC (centres undefined)	i	-2.1	-6	i	i	i
O=C(CSc1nnc(SCc2cccc3ccccc23)s1)N/N=C/C=C/c1ccccc1[N+](=O)[O-]	i	-0.12	-14	i	i	-7.5*
CN1CCN(c2nc(-c3cccnc3)nc3ccccc23)CC1	i	1.5	-14	i	i	i
CCCN1/C(=C(\C#N)C2=NS(=O)(=O)c3ccccc32)N(C)c2ccccc21	·	·	·	i	·	·
CCCC[C@H]1COCCS(=O)(=O)N1Cc1cccc([N+](=O)[O-])c1	i	-1.4	-9	i	i	i
COC(=O)C1CCCN1C(=O)COc1ccc(Cl)cc1Br (centres undefined)	i	0.32	5.1*	i	8*	i
CCN(Cc1ccccc1)C(=O)CCc1nc(-c2ccc(C)cc2)no1	i	-6.7*	-11	i	i	i
C=CCC(O)(CC=C)CNC(=O)C1CCC(=O)N(CCCc2ccccc2)C1 (centres undefined)	i	-0.22	6.7*	i	i	i
CCN(CC)C(=O)c1sc2nc(-c3cccs3)cc(-c3cccs3)c2c1N	7*	-0.06	-15	i	i	-9.3*
Nc1c(-c2ccccc2)cnn1-c1cccc(Cl)c1	i	0.28	-12	i	i	-7*
COc1ccc(C2(CNC(=O)c3ccccc3)CCCC2)cc1OC	i	-0.63	0	i	i	i
NC(c1ccccc1)c1ccncc1 (centres undefined)	i	-2.1	-4	i	i	i
Cc1c(-c2ccccc2)nc2ccccc2c1C(=O)OCC(=O)Nc1ncc(C(F)(F)F)cc1Cl	9*	-0.54	-10	i	i	i
SMILES	KCNQ1 block	Kir21 block	hERG rescue	KCNK3 block	KCNQ1 act	KCNK9 inh
CC1CCN(c2nc(Cl)nc(Nc3ccc([N+](=O)[O-])cc3)n2)CC1	8*	-0.3	-5	i	i	i
OCC1(Cc2ccc(F)cc2F)CCCN(Cc2ccc(Cl)cc2)C1 (centres undefined)	i	-9.4*	-5	i	i	i
O=C(Cn1cccn1)N1CCCC(N2CCN(c3ccccc3F)CC2)C1 (centres undefined)	i	0.31	-4	i	i	i
CC(C)(C)CCN1CCC(CN2CCNC(=O)C2=O)CC1	·	·	·	i	·	·
CCOC(=O)c1cnn(-c2nc(SC)nc3sc4c(c23)CCC4)c1N	i	0.26	-14	i	i	-7.8*
CC(C)CC1(C)NC(=O)N(CC(=O)Nc2ccc3c(c2)CCC3)C1=O (centres undefined)	i	-0.3	-12	i	i	i
O=C(O)c1cccc(S(=O)(=O)Nc2cccc(S(=O)(=O)N3CCCC3)c2)c1	·	·	·	i	·	·
CCn1c(SCc2ccc(C(=O)OC)o2)nc2sc3c(c2c1=O)CCCC3	i	-0.66	-6	i	i	-7.9*
Cc1nc(-c2nc(-c3c(C(=O)NNC(=O)Nc4cccc(Cl)c4)noc3C)cs2)cs1	i	-1.2	-10	i	i	i
CN(Cc1nc(-c2cccnc2)no1)S(=O)(=O)c1ccc2ccccc2c1	i	-4.8*	-11	i	i	i
CCc1cc(/C(Cc2csc(C)n2)=N/O)c(O)cc1O	i	-4.4*	-8	i	i	i
Cc1occc1-c1nnc(SCC(=O)Nc2ccccc2)n1C(C)c1ccccc1 (centres undefined)	i	-1.6	-8	i	i	i
Cc1ccccc1/C=C/C(=O)c1ccc([N+](=O)[O-])o1	7*	-1.9	-11	·	i	i
Cc1cccc(NC(=O)NNC(=O)COc2ccc3ccccc3c2)c1	i	0	-4	i	i	i
COC(=O)C1=C(C)Nc2nnnn2C1c1ccc(Cl)cc1Cl (centres undefined)	i	-0.73	-5	i	18*	i
CC(=O)OC(C(=O)NCS(=O)(=O)c1ccc(C)cc1)c1cccnc1 (centres undefined)	i	1.1	4.8*	i	i	i
Cc1ccc(-n2c(-c3cc(-c4ccco4)[nH]n3)n[nH]c2=S)c(Br)c1	6*	-0.25	-15	i	i	i
O=C(NNC(=O)c1csc(N2CCOCC2)n1)c1cccnc1	i	-0.77	-14	i	i	i
CCN(CC(=O)Nc1ccc(OC)cc1)CC(=O)Nc1ccc(Cl)cc1F	i	0.11	7.3*	i	i	i
CCc1noc(C)c1C(=O)OC(C)C(=O)Nc1ccccc1OC (centres undefined)	i	-2.1	-21	i	i	i
